According to ChEMBL document CHEMBL1138022, “Structurally simplified macrolactone analogues of halichondrin B” (Bioorg Med Chem Lett, 2004):

Key:
DLD-1 = experiment: In vitro inhibitory concentration required to inhibit the growth of DLD-1 cells under continuous exposure conditions for 3-4 days; format: functional, cell-based; conditions: Homo sapiens
Outline: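 Human colon cancer DLD-1 cells were exposed to compound continuously for 3–4 days and growth inhibition was measured. IC50 is given ± SEM, with n the number of experiments.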

P388 = experiment: Fold resistance calculated as the inhibition concentration ratio between retrovirally transformed P388/VMDRC.04 and parental P388 cells; format: functional
Outline: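 P-glycoprotein-mediated efflux assessed in murine P388/VMDRC.04, a retrovirally transformed multidrug-resistant subline of P388/S leukemia cells, alongside parental P388 cells. Growth inhibition IC50 was measured in each line. Fold resistance is the IC50 ratio of P388/VMDRC.04 to parental P388.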

U-937 = experiment: In vitro inhibitory concentration required to inhibit the growth of U937 cells was determined by mitotic block reversibility assay; format: functional; conditions: Homo sapiens
Outline: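 Reversibility assay in human histiocytic lymphoma U937 cells. After drug washout, flow cytometry scored whether a complete mitotic block was still maintained 10 h later.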

C=C1C[C@@H]2CC[C@@]34C[C@@H]5O[C@@H]6C(O[C@H]7CC[C@H](CC(=O)O[C@@H]8[C@@H](OC)[C@H](C[C@@H](O)CO)O[C@H]8C[C@H]8O[C@@H](CC[C@@H]1O2)C[C@@H](C)C8=C)O[C@@H]7[C@@H]6O3)[C@H]5O4
IC50 (DLD-1): 1.4 nM | FR (P388): 8.8 | IC99 (U-937): 0.03 µM

C=C1C[C@@H]2CC[C@@]34C[C@@H]5O[C@@H]6C(O[C@H]7CC[C@H](CC(=O)O[C@@H]8[C@@H](OC)[C@H](C[C@@H](O)CC(O)CO)O[C@H]8C[C@H]8O[C@@H](CC[C@@H]1O2)C[C@@H](C)C8=C)O[C@@H]7[C@@H]6O3)[C@H]5O4 (some centres undefined)
IC50 (DLD-1): 1.9 nM | FR (P388): 15 | IC99 (U-937): 0.03 µM

C=C1C[C@@H]2CC[C@@]34C[C@@H]5O[C@@H]6C(O[C@H]7CC[C@H](CC(=O)O[C@@H]8[C@@H](C)[C@@H]9O[C@H](CO)[C@@H](O)C[C@@H]9O[C@H]8C[C@H]8O[C@@H](CC[C@@H]1O2)C[C@@H](C)C8=C)O[C@@H]7[C@@H]6O3)[C@H]5O4
IC50 (DLD-1): 3.4 nM | FR (P388): 12 | IC99 (U-937): 0.22 µM

C=C1C[C@@H]2CC[C@@]34C[C@@H]5O[C@@H]6C(O[C@H]7CC[C@H](CC(=O)O[C@@H]8[C@@H](OC)[C@H](CO)O[C@@H]8C[C@H]8O[C@@H](CC[C@@H]1O2)C[C@@H](C)C8=C)O[C@@H]7[C@@H]6O3)[C@H]5O4
IC50 (DLD-1): > 1000 nM

C=C1C[C@@H]2CC[C@@]34C[C@@H]5O[C@@H]6C(O[C@H]7CC[C@H](CC(=O)O[C@@H]8[C@H](OC)[C@H](CC(O)CO)O[C@H]8C[C@H]8O[C@@H](CC[C@@H]1O2)C[C@@H](C)C8=C)O[C@@H]7[C@@H]6O3)[C@H]5O4 (some centres undefined)
IC50 (DLD-1): 220 nM

C=C1C[C@@H]2CC[C@@]34C[C@@H]5O[C@@H]6C(O[C@H]7CC[C@H](CC(=O)O[C@@H]8[C@@H](OC)[C@H](CCC(=O)C(F)(F)F)O[C@H]8C[C@H]8O[C@@H](CC[C@@H]1O2)C[C@@H](C)C8=C)O[C@@H]7[C@@H]6O3)[C@H]5O4
IC50 (DLD-1): 0.67 nM | FR (P388): 4.5 | IC99 (U-937): 0.03 µM

C=C1C[C@@H]2CC[C@@]34C[C@@H]5O[C@@H]6C(O[C@H]7CC[C@H](CC(=O)O[C@@H]8[C@@H](OC)[C@@H]9OC(C)(C)OC[C@@H]9O[C@H]8C[C@H]8O[C@@H](CC[C@@H]1O2)C[C@@H](C)C8=C)O[C@@H]7[C@@H]6O3)[C@H]5O4
IC50 (DLD-1): 11 nM | FR (P388): 1.7 | IC99 (U-937): > 1 µM

C=C1C[C@@H]2CC[C@@]34C[C@@H]5O[C@@H]6C(O[C@H]7CC[C@H](CC(=O)O[C@@H]8[C@@H](OC)[C@H](CCO)O[C@H]8C[C@H]8O[C@@H](CC[C@@H]1O2)C[C@@H](C)C8=C)O[C@@H]7[C@@H]6O3)[C@H]5O4
IC50 (DLD-1): 0.97 nM | FR (P388): 2.8 | IC99 (U-937): 0.1 µM

C=C1C[C@@H]2CC[C@@]34C[C@@H]5O[C@@H]6C(O[C@H]7CC[C@H](CC(=O)O[C@@H]8[C@@H](OCC)[C@@H](O)[C@H](CC(O)CO)O[C@H]8C[C@H]8O[C@@H](CC[C@@H]1O2)C[C@@H](C)C8=C)O[C@@H]7[C@@H]6O3)[C@H]5O4 (some centres undefined)
IC50 (DLD-1): 490 nM

C=C1C[C@@H]2CC[C@@]34C[C@@H]5O[C@@H]6C(O[C@H]7CC[C@H](CC(=O)O[C@@H]8[C@@H](OC)[C@@H](O)[C@H](CO)O[C@H]8C[C@H]8O[C@@H](CC[C@@H]1O2)C[C@@H](C)C8=C)O[C@@H]7[C@@H]6O3)[C@H]5O4
IC50 (DLD-1): 2 nM | FR (P388): 13 | IC99 (U-937): 0.065 µM

C=C1C2C[C@@H]3O[C@H](C[C@@H](O)CO)[C@H](OC)[C@H]3OC(=O)C[C@H]3CC[C@@H]4OC5[C@H]6O[C@H]7C[C@](CC[C@H]8CC(=C)[C@H](CC[C@@H](C[C@H]1C)O2)O8)(OC6[C@H]4O3)O[C@H]57
IC50 (DLD-1): 0.67 nM | FR (P388): 9.3 | IC99 (U-937): 0.02 µM

C=C1C[C@@H]2CC[C@@]34C[C@@H]5O[C@@H]6C(O[C@H]7CC[C@H](CC(=O)O[C@@H]8[C@@H](OC)[C@H](OC)[C@H](CCO)O[C@H]8C[C@H]8O[C@@H](CC[C@@H]1O2)C[C@@H](C)C8=C)O[C@@H]7[C@@H]6O3)[C@H]5O4
IC50 (DLD-1): 2.1 nM | FR (P388): 2.6 | IC99 (U-937): > 1 µM

C=C1C[C@@H]2CC[C@@]34C[C@@H]5O[C@@H]6C(O[C@H]7CC[C@H](CC(=O)O[C@@H]8[C@@H](OC)[C@@H](O)CO[C@H]8C[C@H]8O[C@@H](CC[C@@H]1O2)C[C@@H](C)C8=C)O[C@@H]7[C@@H]6O3)[C@H]5O4
IC50 (DLD-1): > 1000 nM

C=C1C[C@@H]2CC[C@@]34C[C@@H]5O[C@@H]6C(O[C@H]7CC[C@H](CC(=O)O[C@@H]8[C@@H](OC)[C@@H](C[C@H](O)CO)O[C@H]8C[C@H]8O[C@@H](CC[C@@H]1O2)C[C@@H](C)C8=C)O[C@@H]7[C@@H]6O3)[C@H]5O4
IC50 (DLD-1): 0.67 nM | FR (P388): 6.2 | IC99 (U-937): 0.015 µM

C=C1C[C@@H]2CC[C@@]34C[C@@H]5O[C@@H]6C(O[C@H]7CC[C@H](CC(=O)O[C@@H]8[C@@H](OC)[C@@H](O)[C@H](CC(O)CO)O[C@H]8C[C@H]8O[C@@H](CC[C@@H]1O2)C[C@@H](C)C8=C)O[C@@H]7[C@@H]6O3)[C@H]5O4 (some centres undefined)
IC50 (DLD-1): 19 nM | FR (P388): 23 | IC99 (U-937): 0.053 µM

C=C1C[C@@H]2CC[C@@]34C[C@@H]5O[C@@H]6C(O[C@H]7CC[C@H](CC(=O)O[C@@H]8[C@@H](OC)[C@H](O)[C@H](CCOC)O[C@H]8C[C@H]8O[C@@H](CC[C@@H]1O2)C[C@@H](C)C8=C)O[C@@H]7[C@@H]6O3)[C@H]5O4
IC50 (DLD-1): 1.8 nM | FR (P388): 1.6 | IC99 (U-937): > 1 µM

C=C1C[C@@H]2CC[C@@]34C[C@@H]5O[C@@H]6C(O[C@H]7CC[C@H](CC(=O)O[C@@H]8[C@@H](C)[C@H](O)[C@H](CCO)O[C@H]8C[C@H]8O[C@@H](CC[C@@H]1O2)C[C@@H](C)C8=C)O[C@@H]7[C@@H]6O3)[C@H]5O4
IC50 (DLD-1): 2.5 nM | FR (P388): 5.6 | IC99 (U-937): 0.17 µM

C=C1C[C@@H]2CC[C@@]34C[C@@H]5O[C@@H]6C(O[C@H]7CC[C@H](CC(=O)O[C@H]8[C@@H](OC)[C@H](CC(O)CO)O[C@H]8C[C@H]8O[C@@H](CC[C@@H]1O2)C[C@@H](C)C8=C)O[C@@H]7[C@@H]6O3)[C@H]5O4 (some centres undefined)
IC50 (DLD-1): > 1000 nM
